Source: PubChem (several laboratories)
TbMetRS inhib = Trypanosoma brucei MetRS inhibition; purified T. brucei MetRS, ATP depletion, Kinase-Glo luminescence; inhibition, % at 11.9 µM; 0.4% of 360,000 active; AID 624268;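 active means inhibition above a per-plate cutoff of the control wells' mean inhibition plus 3 SD, cut at about 5.5% in these data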;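 further: 0% = DMSO wells median and 100% = median of wells with control inhibitor compound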
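technique = Kinase-Glo luminescence, ATP depletion format | system = purified MetRS (methionyl-tRNA synthetase) enzyme from Trypanosoma brucei | timing = 15 min preincubation, 2 h reaction, all 25 °C | evaluation = percent inhibition versus plate control medians | dosing = single dose, 11.9 µM final nominal, 0.9% final DMSO | also added = substrates ATP, L-methionine and bulk Escherichia coli tRNA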
EBV gp42 inh = EBV gp42 inhibition; Q1HVG2; Fluorescence polarization binding assay, mP read-out; inhibition, % (tested at 21.74 µM); AID 1085; 0.42% of 220,000 active; in the data active means inhibition above about 50%
Target sequence (Q1HVG2 whole entry, looked up): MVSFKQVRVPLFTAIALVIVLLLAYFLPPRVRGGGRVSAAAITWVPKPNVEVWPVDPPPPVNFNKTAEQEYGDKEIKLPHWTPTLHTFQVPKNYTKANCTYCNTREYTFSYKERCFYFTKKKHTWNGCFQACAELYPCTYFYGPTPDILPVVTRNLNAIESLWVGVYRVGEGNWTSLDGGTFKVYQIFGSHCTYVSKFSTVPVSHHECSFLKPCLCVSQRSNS
MPTP block = inhibitors of mitochondrial permeability transition pore | isolated mouse mitochondria, Ca2+ swelling absorbance, 30 min | inhibition, % at 10 µM | 1.4% of 360,000 active | AID 602449;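 active means inhibition of 50% or more, scaled per plate between neutral and stimulator controls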;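 further: 0% = DMSO wells given calcium and 100% = 1 mM EGTA wells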
WT yeast gro inh = growth inhibition of WT yeast, mitochondrial fusion screen; inhibition, % at 10 µM; mitochondrial fusion phenotypic screen, WT strain; 2.1% of 190,000 active; in the data active means inhibition above about 58%; tested in S. cerevisiae
CHOP inh = blocks CHOP induction under ER stress | inhibition, % at 10 µM | CHO-K1 CHOP-promoter luciferase, tunicamycin-induced, 15-18 h | 3.8% of 220,000 active;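 active means compounds that reduced the stress-induced luciferase reporter signal by more than about 70% of percent inhibition, limit read from the data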;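 further: 0% = tunicamycin plus vehicle and 100% = wells without tunicamycin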
GRIN3A LBD mod = modulators (binders) of human NR3A ligand-binding domain. NR3A LBD differential scanning fluorimetry, Tm shift; 0% = protein alone, 100% = glycine-bound protein. Tm shift relative to glycine control, % at 25 µM. 2.5% of 340,000 active;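 active means melting temperature shift of at least 10% of the positive control shift, at one fixed dose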
Starred values were filed as active, the others as inactive; · = no result shown. The list is not random: actives were taken first. Their share in the collection is about 6.4%.

SMILES	TbMetRS inhib	EBV gp42 inh	MPTP block	WT yeast gro inh	CHOP inh	GRIN3A LBD mod
Cn1c(=O)c2[nH]c(SCCN3CCCCC3)nc2n(C)c1=S	0	·	-1	·	·	15*
COc1cc(CNc2ccc(O)cc2)cc(Br)c1OCc1ccccc1F	0	7	5	13	87*	3
CCOC(=O)N1CCN(C(=O)CSCC(=O)Nc2nc(-c3ccc(OC)cc3)cs2)CC1	-1	10	4	25	35	2
Cc1ccc(O)c(C2=Nc3ccccc3N=C(c3ccco3)C2)c1	0	-39	0	25	87*	-6
NS(=O)(=O)c1ccc(NC(=O)CSc2nnc(C3CC3)n2C2CC2)cc1	0	·	0	·	·	3
Clc1ccc(OCCn2cnc3ccccc32)c(Cl)c1	2	-2	0	68*	15	-40
COc1ccc(CCNC(=S)Nc2ccccc2)cc1	0	-18	2	·	4	4
Cc1ccc(-c2nc3ccccc3o2)cc1NC(=O)Cc1cccs1	0	-153	-1	10	80*	-1
NS(=O)(=O)c1ccc(NC(=O)CSc2n[nH]c(=O)n2C2CC2)cc1	0	·	1	·	·	2
S=C(NCCN1CCOCC1)Nc1ccc(-c2nc3ccccc3[nH]2)cc1	0	8	-2	8	14	15*
C[C@H](O)[C@@H]1C(=O)N2CCc3c([nH]c4ccccc34)[C@@H]2C[C@@H]1N(C)C(=O)Nc1cccc2ccccc12	1	·	-2	·	·	·
CC[n+]1c(C=C2C=C(C)OC(C)=C2)sc2ccccc21	0	-44	14	69*	23	-3
Cc1cc(C(=O)NNC(=O)c2ccc(S(=O)(=O)N(C)C)cc2)c(C)o1	0	-9	0	-21	-6	0
CC(C)(C)c1cc(-c2ccccc2)no1	0	-20	3	·	9	0
CCSc1nc(C)cc(C)c1S(=O)(=O)c1ccccc1C	-1	-9	0	23	71*	-11
CCN(CCNC(=O)C1CCN(S(C)(=O)=O)CC1)c1ccccc1	-1	-4	-1	25	0	-1
COc1cccc(-c2nc(-c3ccc(NC(=O)c4cccs4)cc3)no2)c1	0	-10	3	58*	-22	15*
COCCCN(C(=S)Nc1ccc(C)cc1Cl)C(C)c1ccncc1 (stereo not drawn)	0	-14	0	-1	20	-2
Cc1cc(Br)c(OCc2ccc(C(=O)N/N=C3\CC4CC=CC34)cc2)c(Br)c1 (stereo not drawn)	1	-12	3	76*	-5	12*
Cc1nc2ccc([N+](=O)[O-])cc2s1	0	5	-3	5	6	-3
CCOc1ccccc1C(=O)NN1CCOCC1	-1	·	1	·	·	1
Cn1c(=O)c(C(=O)COc2ccc(F)cc2Cl)c(N)n(Cc2ccccc2)c1=O	2	-6	0	-2	79*	-13
O=C(CCN1C(=O)/C(=C/c2ccc(F)cc2)SC1=S)NCCCn1ccnc1	0	·	2	·	·	2
CCOC(=O)c1cc2sc(C)cc2n1CC(=O)Nc1cccc(C)c1C	-1	-13	11	-1	74*	-1
Cc1ccc(C)c(/C=N/n2cc(-c3ccccc3)[nH]c2=S)c1	0	4	-1	71*	-30	-5
SMILES	TbMetRS inhib	EBV gp42 inh	MPTP block	WT yeast gro inh	CHOP inh	GRIN3A LBD mod
COCCCn1c(Cc2csc(Nc3ccccc3)n2)nnc1SCC(N)=O	0	-9	0	-6	-10	-2
NNC(=O)c1cccc(S(=O)(=O)Nc2cccc(C(F)(F)F)c2)c1	0	-19	4	·	24	0
O=C(NNS(=O)(=O)c1ccc(Br)cc1)c1sccc1-n1cccc1	0	-3	0	-5	5	14*
C[C@H](CO)N1C[C@H](C)[C@@H](CN(C)C(=O)Nc2ccc(C(F)(F)F)cc2)Oc2c(NC(=O)Nc3ccc4c(c3)OCO4)cccc2C1=O	0	·	-2	·	·	4
CCN(CC)c1ccc(NC(=O)c2cccnc2)c(C)c1	-1	11	1	4	-6	-1
Cc1cc(C)c(S(=O)(=O)NCCc2ccccc2)c(C)c1	-1	11	1	37	55	-2
CC(=O)Nc1cccc(C(=O)N/N=C/c2c[nH]c3ccccc23)c1	1	·	-2	·	·	30*
CC(C)CC1NC(=O)N(CC(=O)NC2CCCCC2)C1=O (stereo not drawn)	0	·	-3	·	·	-1
COc1ccc(S(=O)(=O)N2CCCCCC2)cc1C(=O)Nc1cccc(C)n1	0	·	0	·	·	23*
O=C(Nc1cccc(NC(=O)c2cccs2)c1)c1ccc(Br)cc1	-1	·	0	·	·	13*
COc1ccc(NC(=S)NNC(=O)COc2ccc(Cl)cc2Cl)cc1	1	-14	4	69*	-1	-4
Cc1ccc(N2CCN(/N=C/c3ccncc3)CC2)cc1	0	-1	4	-1	36	0
CCOC(=O)Cn1cc(/C=C/[N+](=O)[O-])c2ccccc21	0	-3	2	44	-18	2
CCCC(C(=O)NCCc1ccc(S(N)(=O)=O)cc1)c1ccccc1 (stereo not drawn)	0	·	-1	·	·	2
CCCCOc1ccc(C)cc1CN(CCO)CCO	0	-18	0	-6	4	1
CCCC(=O)N1CCC1(C)C(=O)Nc1ccc2scnc2c1 (stereo not drawn)	0	·	-1	·	·	·
CCN(CC)c1ccc(/C=N/N2C(=O)c3ccccc3C2=O)c(O)c1	0	-16	2	-8	-42	24*
O=C(Nc1ccc(N2CCOCC2)cc1)c1cnsn1	0	0	-1	17	78*	-1
NC(=S)N/N=C/c1ccc(-c2ccc([N+](=O)[O-])cc2)o1	0	-12	-2	10	23	2
O=[N+]([O-])c1cnc(Sc2ccncn2)s1	0	-10	4	·	107*	2
CC1(C)CC(=O)c2cnc(NC(=O)CSc3nc4ccccc4o3)nc2C1	0	-5	-1	-7	-1	1
COc1ccc2cc3cc(C(=O)Nc4ccc5c(c4)OCO5)oc3nc2c1	0	-9	1	6	-35	26*
Cc1cc(NS(C)(=O)=O)c(=O)n(Cc2cccc(F)c2)c1	0	·	0	·	·	2
Nc1nc(SCC(=O)Nc2ccccc2Sc2ccc(Cl)cc2)n[nH]1	0	-17	2	-2	·	-4
CCOC(=O)c1sc(=S)n(-c2ccccc2)c1NC(C)=O	0	-10	43	·	55	-3
O=S(=O)(/N=C(\Sc1ccccc1)c1ccccc1)c1ccc(Cl)cc1	-1	-9	-4	21	1	2
S=c1[nH]nc(-c2ccc3ccccc3n2)n1-c1cc(Cl)cc(Cl)c1	0	-1	0	60*	64	-12
Cc1cccc(C)c1OCCOC(=O)c1n[nH]c2ccccc12	0	-11	-2	67*	22	-7
O=C(Nc1nc2ccc(F)cc2s1)c1cccs1	-1	-6	-1	26	17	16*
